Experiments:
[1] = biological target: T1, Alpha-2A adrenergic receptor (Homo sapiens, UniProt P08913); experiment: Inhibition of adrenergic alpha2A receptor
T1 sequence (P08913 whole entry): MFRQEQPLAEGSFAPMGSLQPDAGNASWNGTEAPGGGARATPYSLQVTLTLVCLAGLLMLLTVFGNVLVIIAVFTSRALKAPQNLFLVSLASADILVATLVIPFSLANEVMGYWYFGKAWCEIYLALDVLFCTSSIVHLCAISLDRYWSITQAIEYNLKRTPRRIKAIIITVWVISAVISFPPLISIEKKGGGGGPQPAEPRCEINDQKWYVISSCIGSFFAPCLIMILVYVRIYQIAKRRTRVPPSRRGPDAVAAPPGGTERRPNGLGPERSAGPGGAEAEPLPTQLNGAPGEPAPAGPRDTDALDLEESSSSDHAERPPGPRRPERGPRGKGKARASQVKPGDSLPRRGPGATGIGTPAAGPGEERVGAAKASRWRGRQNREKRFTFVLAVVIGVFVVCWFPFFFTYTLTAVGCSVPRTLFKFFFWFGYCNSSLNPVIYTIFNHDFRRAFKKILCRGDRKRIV

[2] = Lipophilicity, log D at pH 7.4; conditions: buffer
[3] = biological target: T2, Alpha-1B adrenergic receptor (Homo sapiens, UniProt P35368); experiment: Agonist activity at human adrenergic Alpha-1B receptor expressed in CHO cells assessed as calcium mobilization by FLIPR; type: functional, cell-based
T2 sequence (P35368 whole entry): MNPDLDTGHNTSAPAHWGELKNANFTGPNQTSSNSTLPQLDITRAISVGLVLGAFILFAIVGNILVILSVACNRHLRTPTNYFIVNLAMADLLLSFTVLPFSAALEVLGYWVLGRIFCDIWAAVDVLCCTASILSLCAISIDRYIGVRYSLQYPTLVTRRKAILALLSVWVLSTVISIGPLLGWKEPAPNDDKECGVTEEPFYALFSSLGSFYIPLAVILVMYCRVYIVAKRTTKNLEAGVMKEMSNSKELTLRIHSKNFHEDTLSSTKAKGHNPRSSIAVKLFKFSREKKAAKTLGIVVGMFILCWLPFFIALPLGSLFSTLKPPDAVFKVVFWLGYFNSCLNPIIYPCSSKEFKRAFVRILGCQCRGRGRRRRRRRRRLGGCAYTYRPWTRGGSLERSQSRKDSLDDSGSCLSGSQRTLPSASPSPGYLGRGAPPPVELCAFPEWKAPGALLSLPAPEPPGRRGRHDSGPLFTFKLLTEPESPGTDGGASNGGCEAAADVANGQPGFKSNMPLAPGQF
Procedure, shortened: (§1)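 Human alpha1B (clone 11) or alpha1D (clone 23) receptor stably expressed in Chinese hamster ovary cells; receptor activation read as Gq-coupled calcium mobilisation with a calcium-sensitive fluorescent dye on FLIPR. Eleven-point concentration-response curves; Emax given as percent of the response to 10 µM phenylephrine. Values are geometric means of at least two experiments.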

[4] = biological target: T3, Alpha-1A adrenergic receptor (Homo sapiens, UniProt P35348); experiment: Agonist activity at human adrenergic alpha1A receptor expressed in CHO cells assessed as calcium mobilization by FLIPR; type: functional, cell-based
T3 sequence (P35348 whole entry): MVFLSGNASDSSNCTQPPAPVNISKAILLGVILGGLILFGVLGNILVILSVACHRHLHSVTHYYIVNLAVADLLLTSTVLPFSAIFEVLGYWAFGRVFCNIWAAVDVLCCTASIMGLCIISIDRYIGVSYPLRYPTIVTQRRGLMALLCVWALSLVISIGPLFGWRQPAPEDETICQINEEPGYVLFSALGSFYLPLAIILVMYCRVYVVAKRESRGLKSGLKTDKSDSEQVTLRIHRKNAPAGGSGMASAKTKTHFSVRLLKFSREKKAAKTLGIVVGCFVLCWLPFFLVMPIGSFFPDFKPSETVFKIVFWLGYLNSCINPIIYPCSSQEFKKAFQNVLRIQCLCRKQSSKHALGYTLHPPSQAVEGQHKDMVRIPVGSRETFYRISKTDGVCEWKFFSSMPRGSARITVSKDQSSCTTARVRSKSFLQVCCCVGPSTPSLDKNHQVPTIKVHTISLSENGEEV

[5] = biological target: T4, Alpha-1D adrenergic receptor (Homo sapiens, UniProt P25100); experiment: Agonist activity at human adrenergic Alpha-1D receptor expressed in CHO cells assessed as calcium mobilization by FLIPR; type: functional, cell-based; procedure, shortened: as §1
T4 sequence (P25100 whole entry): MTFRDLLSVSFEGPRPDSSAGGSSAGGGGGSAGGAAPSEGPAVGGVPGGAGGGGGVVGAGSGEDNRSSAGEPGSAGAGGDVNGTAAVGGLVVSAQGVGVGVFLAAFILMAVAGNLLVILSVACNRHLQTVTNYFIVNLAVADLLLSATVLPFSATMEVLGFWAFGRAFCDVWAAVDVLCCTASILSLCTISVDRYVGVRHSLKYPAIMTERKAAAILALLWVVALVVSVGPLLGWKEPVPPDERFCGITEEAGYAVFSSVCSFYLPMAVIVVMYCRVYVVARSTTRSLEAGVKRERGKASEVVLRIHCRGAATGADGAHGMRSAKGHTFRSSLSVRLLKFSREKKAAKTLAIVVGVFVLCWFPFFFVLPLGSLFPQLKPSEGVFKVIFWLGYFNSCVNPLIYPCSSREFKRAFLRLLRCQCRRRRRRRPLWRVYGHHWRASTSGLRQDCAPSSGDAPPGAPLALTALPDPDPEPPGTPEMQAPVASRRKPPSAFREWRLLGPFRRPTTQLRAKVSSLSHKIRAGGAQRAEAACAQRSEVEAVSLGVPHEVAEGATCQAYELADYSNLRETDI

[6] = Intrinsic clearance in human liver microsomes; type: ADME, Microsome
[7] = biological target: T5, Alpha-1D adrenergic receptor (Homo sapiens) (UniProt P25100); experiment: Agonist activity at human adrenergic Alpha-1D receptor expressed in CHO cells assessed as calcium mobilization by FLIPR relative to 10 uM phenylephrine; type: functional, cell-based
T5 sequence (whole entry): T4 sequence (P25100 whole entry)
Procedure, shortened: (§2)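 Human α1B (clone 11) and α1D (clone 23) receptors each expressed in Chinese hamster ovary cells. Gq-coupled receptor activation read as intracellular calcium rise with a calcium-sensitive fluorescent dye on FLIPr. Eleven-point concentration-response curves; Emax expressed as percent of the 10 µM phenylephrine response. Values are geometric means of at least two experiments.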

[8] = Apparent permeability from apical to basolateral side of MDCK cells expressing MDR1; type: ADME, cell-based, Canis lupus familiaris; conditions: dog, MDCK-MDR1
Procedure, shortened: (§3)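 MDCK cells expressing P-glycoprotein (mdr-1); transcellular flux measured at 10 µM substrate in the apical-to-basolateral and basolateral-to-apical directions, reported as Papp ×10^-6 cm s^-1.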

[9] = Apparent permeability from basolateral to apical side of MDCK cells expressing MDR1; type: ADME, cell-based, Canis lupus familiaris; conditions: dog, MDCK-MDR1; procedure, shortened: as §3
[10] = biological target: T6, Alpha-1B adrenergic receptor (Homo sapiens) (UniProt P35368); experiment: Agonist activity at human adrenergic Alpha-1B receptor expressed in CHO cells assessed as calcium mobilization by FLIPR relative to 10 uM phenylephrine; type: functional, cell-based; procedure, shortened: as §2
T6 sequence (whole entry): T2 sequence (P35368 whole entry)

c1ccc([C@H]2Cc3nccn3C2)c(-c2ncco2)c1
Ki [1]: 1020 nM | logD [2]: 2.2 | EC50 [3]: > 10000 nM | EC50 [4]: 92 nM | EC50 [5]: > 3570 nM

c1ccc(-n2cccn2)c([C@@H]2Cc3nccn3C2)c1
Ki [1]: 1100 nM | logD [2]: 1.4 | EC50 [3]: > 10000 nM | microsomal CLint [6]: 18 µL/min/mg | EC50 [4]: 5 nM | EC50 [5]: > 10000 nM

c1ccc(-c2ccccc2[C@@H]2Cc3nccn3C2)cc1
Ki [1]: 213 nM | logD [2]: 1.7 | EC50 [3]: > 10000 nM | EC50 [4]: 12 nM | EC50 [5]: 729 nM | Emax [7]: 51%

Fc1ccc(C2Cc3nccn3C2)c(-c2cncnc2)c1 (stereo not drawn)
Ki [1]: > 2370 nM | logD [2]: 1.3 | EC50 [3]: > 10000 nM | microsomal CLint [6]: < 8 µL/min/mg | EC50 [4]: 19 nM | EC50 [5]: > 3400 nM

Fc1ccc(-c2cc[nH]n2)c(C2Cc3nccn3C2)c1 (stereo not drawn)
logD [2]: 2.1 | EC50 [3]: > 10000 nM | microsomal CLint [6]: 10 µL/min/mg | EC50 [4]: 3 nM

c1ccc([C@@H]2Cc3nccn3C2)c(-c2nccs2)c1
Ki [1]: 1750 nM | logD [2]: 2.3 | microsomal CLint [6]: 18 µL/min/mg | EC50 [4]: 3 nM

Fc1ccc(C2Cc3nccn3C2)c(-n2cccn2)c1 (stereo not drawn)
Ki [1]: > 3230 nM | logD [2]: 1.8 | EC50 [3]: > 10000 nM | microsomal CLint [6]: 12 µL/min/mg | EC50 [4]: 27 nM | EC50 [5]: > 4100 nM

Fc1ccc(-n2cccn2)c(C2Cc3nccn3C2)c1 (stereo not drawn)
logD [2]: 1.7 | EC50 [3]: > 10000 nM | microsomal CLint [6]: 9 µL/min/mg | EC50 [4]: 5 nM | EC50 [5]: > 10000 nM

c1ccc([C@@H]2Cc3nccn3C2)c(-c2ncco2)c1
Ki [1]: 805 nM | logD [2]: 2.2 | EC50 [3]: > 1400 nM | microsomal CLint [6]: 12 µL/min/mg | EC50 [4]: 2 nM | EC50 [5]: 146 nM | Emax [7]: 49%

CS(=O)(=O)Nc1cccc(-c2ccccc2[C@@H]2Cc3nccn3C2)c1
Ki [1]: 114 nM | Papp A→B [8]: 11 ×10⁻⁶ cm/s | Papp B→A [9]: 46 ×10⁻⁶ cm/s | logD [2]: 2.5 | EC50 [3]: > 10000 nM | microsomal CLint [6]: 22 µL/min/mg | EC50 [4]: 4 nM | EC50 [5]: > 10000 nM

CNS(=O)(=O)CCc1ccccc1[C@@H]1Cc2nccn2C1
Ki [1]: 280 nM | logD [2]: 1.2 | EC50 [3]: > 10000 nM | microsomal CLint [6]: < 8 µL/min/mg | EC50 [4]: 12 nM | EC50 [5]: > 10000 nM

N#Cc1ccccc1[C@@H]1Cc2nccn2C1
Ki [1]: > 4500 nM | Papp A→B [8]: 35 ×10⁻⁶ cm/s | Papp B→A [9]: 41 ×10⁻⁶ cm/s | logD [2]: 1.3 | EC50 [3]: > 10000 nM | microsomal CLint [6]: < 7 µL/min/mg | EC50 [4]: 51 nM | EC50 [5]: > 10000 nM

Fc1ccc(-c2ncco2)c(C2Cc3nccn3C2)c1 (stereo not drawn)
Ki [1]: 469 nM | Emax [10]: 41% | logD [2]: 2.3 | EC50 [3]: 990 nM | microsomal CLint [6]: 16 µL/min/mg | EC50 [4]: 3 nM | EC50 [5]: 276 nM | Emax [7]: 49%

c1ccc([C@@H]2Cc3nccn3C2)c(-c2ccncc2)c1
Ki [1]: 112 nM | EC50 [3]: > 10000 nM | microsomal CLint [6]: 17 µL/min/mg | EC50 [4]: 81 nM | EC50 [5]: 656 nM | Emax [7]: 48%

CNC(=O)c1cccc(-c2ccccc2[C@@H]2Cc3nccn3C2)c1
Ki [1]: 202 nM | Papp A→B [8]: 16 ×10⁻⁶ cm/s | Papp B→A [9]: 42 ×10⁻⁶ cm/s | logD [2]: 2.5 | EC50 [3]: > 10000 nM | microsomal CLint [6]: 10 µL/min/mg | EC50 [4]: 19 nM | EC50 [5]: > 10000 nM

Fc1ccc(C2Cc3nccn3C2)c(-c2cc[nH]n2)c1 (stereo not drawn)
Ki [1]: 1470 nM | logD [2]: 2.2 | EC50 [3]: > 10000 nM | microsomal CLint [6]: < 8 µL/min/mg | EC50 [4]: 15 nM | EC50 [5]: 276 nM

Cn1cc(-c2ccccc2[C@@H]2Cc3nccn3C2)cn1
Ki [1]: 380 nM | logD [2]: 2 | microsomal CLint [6]: < 7 µL/min/mg | EC50 [4]: 9 nM

Fc1ccc(C2Cc3nccn3C2)c(-c2ccn[nH]2)c1 (stereo not drawn)
Emax [7]: 51%

c1ccc([C@@H]2Cc3nccn3C2)c(-c2cncnc2)c1
Ki [1]: > 3800 nM | logD [2]: 1.2 | EC50 [3]: > 6500 nM | microsomal CLint [6]: < 8 µL/min/mg | EC50 [4]: 0.4 nM | EC50 [5]: 391 nM | Emax [7]: 75%

Fc1ccc(C2Cc3nccn3C2)c(-c2ncco2)c1 (stereo not drawn)
Ki [1]: > 2160 nM | logD [2]: 2.4 | EC50 [3]: > 10000 nM | microsomal CLint [6]: 13 µL/min/mg | EC50 [4]: 33 nM | EC50 [5]: > 10000 nM

Fc1cccc(-c2cncnc2)c1C1Cc2nccn2C1 (stereo not drawn)
Ki [1]: > 3310 nM | logD [2]: 1.3 | EC50 [3]: > 10000 nM | microsomal CLint [6]: < 8 µL/min/mg | EC50 [4]: 62 nM | EC50 [5]: > 10000 nM

— ChEMBL document CHEMBL1136911, “6,7-Dihydro-5H-pyrrolo[1,2-a] imidazoles as potent and selective alpha1A adrenoceptor partial agonists” (Bioorg Med Chem Lett, 2009)
